From ChEMBL document CHEMBL1143838, “Candida albicans and Candida dubliniensis respond differently to echinocandin antifungal agents in vitro” (2007)
*1 amine or outer side, *2 acyl side, *3 side chain or, on linkers, in order; H or OH if unused. Where a SMILES comes first, the peptide text is derived from it. Bridges are numbered along the chain shown (N, C = ends). [ ]: non-standard residue; d: D form. The star is where a group is joined. pTerphenylCO(4''-OnC5H11) = CCCCCOc1ccc(-c2ccc(-c3ccc(C(=O)*)cc3)cc2)cc1; Orn(4R-OH,5R-OH) = O=C([C@H](C[C@@H](O)[C@@H](O)N[*:3])N[*:1])[*:2]; hTyr(3S-OH,4S-OH) = N[C@H](C(=O)O)[C@H](O)[C@@H](O)c1ccc(O)cc1; Pro(3S-OH,4S-Me) = C[C@H]1CN[C@H](C(=O)O)[C@H]1O; Hyp = O=C(O)[C@@H]1C[C@@H](O)CN1

Key:
Assay type in all cases: functional
[1] = tested on: Candida albicans; experiment: Antifungal activity against Candida albicans NCPF6525 after 24 hrs by EUCAST test
Method in brief: (§1)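 EUCAST broth microdilution with aqueous doubling dilutions of drug. Inoculum grown overnight at 30°C in NGY, then added to MOPS-buffered RPMI 1640 with 2% glucose at an initial 10^5 yeasts/ml. Incubated 35°C for 24 h. MICs taken from triplicate spectrophotometric dose-response data as 50% and 80% growth-reduction endpoints.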

[2] = tested on: Candida albicans; experiment: Antifungal activity against Candida albicans T28 after 24 hrs by CLSI M27-A test
Method in brief: (§2)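 CLSI M27-A broth microdilution with aqueous doubling dilutions of drug. Inoculum grown overnight at 30°C in NGY medium, then added to MOPS-buffered RPMI 1640 at an initial 10^3 yeasts/ml. Incubated 35°C for 24 h. MIC read visually as the lowest concentration giving a marked decrease in visible growth; paradoxical or trailing growth noted.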

[3] = tested on: Candida albicans; experiment: Antifungal activity against Candida albicans T28 after 24 hrs by EUCAST test; method in brief: as §1
[4] = tested on: Candida albicans; experiment: Antifungal activity against Candida albicans T32 after 24 hrs by CLSI M27-A test; method in brief: as §2
[5] = tested on: Candida albicans; experiment: Antifungal activity against Candida albicans SC5314 after 24 hrs by CLSI M27-A test; details: SC5314, 24 h; method in brief: as §2
[6] = tested on: Candida albicans; experiment: Antifungal activity against Candida albicans SC5314 after 24 hrs by EUCAST test; details: SC5314, 24 h; method in brief: as §1
[7] = tested on: Candida albicans; experiment: Antifungal activity against Candida albicans SCS68858 after 24 hrs by CLSI M27-A test; method in brief: as §2
[8] = tested on: Candida albicans; experiment: Antifungal activity against Candida albicans AM2003/0083 after 24 hrs by CLSI M27-A test; method in brief: as §2
[9] = tested on: Candida albicans; experiment: Antifungal activity against Candida albicans B06-341 after 24 hrs by CLSI M27-A test; method in brief: as §2
[10] = tested on: Candida albicans; experiment: Antifungal activity against Candida albicans HK04M102095 after 24 hrs by CLSI M27-A test; method in brief: as §2
[11] = tested on: Candida albicans; experiment: Antifungal activity against Candida albicans JIMS101103 after 24 hrs by EUCAST test; method in brief: as §1
[12] = tested on: Candida albicans; experiment: Antifungal activity against Candida albicans JIMS132203 after 24 hrs by CLSI M27-A test; method in brief: as §2
[13] = tested on: Candida albicans; experiment: Antifungal activity against Candida albicans JIMS132203 after 24 hrs by EUCAST test; method in brief: as §1
[14] = tested on: Candida albicans; experiment: Antifungal activity against Candida albicans JIMS146204 after 24 hrs by CLSI M27-A test; method in brief: as §2
[15] = tested on: Candida albicans; experiment: Antifungal activity against Candida albicans JIMS146204 after 24 hrs by EUCAST test; method in brief: as §1
[16] = tested on: Candida albicans; experiment: Antifungal activity against Candida albicans NCPF6525 after 24 hrs by CLSI M27-A test; method in brief: as §2
[17] = tested on: Candida albicans; experiment: Antifungal activity against Candida albicans NR3 after 24 hrs by CLSI M27-A test; method in brief: as §2
[18] = tested on: Candida albicans; experiment: Antifungal activity against Candida albicans T26 after 24 hrs by CLSI M27-A test; method in brief: as §2
[19] = tested on: Candida albicans; experiment: Antifungal activity against Candida albicans T26 after 24 hrs by EUCAST test; method in brief: as §1
[20] = tested on: Candida albicans; experiment: Antifungal activity against Candida albicans Y109 after 24 hrs by CLSI M27-A test; method in brief: as §2
[21] = tested on: Candida albicans; experiment: Antifungal activity against Candida albicans Y109 after 24 hrs by EUCAST test; method in brief: as §1
[22] = tested on: Candida dubliniensis; experiment: Antifungal activity against Candida dubliniensis 81/060 after 24 hrs by EUCAST test; method in brief: as §1
[23] = tested on: Candida dubliniensis; experiment: Antifungal activity against Candida dubliniensis 90/033 after 24 hrs by EUCAST test; method in brief: as §1
[24] = tested on: Candida dubliniensis; experiment: Antifungal activity against Candida dubliniensis 910Aa after 24 hrs by CLSI M27-A test; method in brief: as §2
[25] = tested on: Candida dubliniensis; experiment: Antifungal activity against Candida dubliniensis 910Aa after 24 hrs by EUCAST test; method in brief: as §1
[26] = tested on: Candida dubliniensis; experiment: Antifungal activity against Candida dubliniensis KR after 24 hrs by EUCAST test
Method in brief: (§3)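 Yeasts were grown overnight at 30°C in NGY, then inoculated at 10^5 yeasts/ml initial concentration into MOPS-buffered RPMI 1640 with 2% glucose containing aqueous doubling dilutions of drug. Plates were held at 35°C for 24 h. MICs came from triplicate spectrophotometric dose-response data at 50% and 80% growth-reduction endpoints. Trailing meant a >100-fold gap between these endpoints; paradoxical meant regrowth ≥5% above the curve minimum.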

[27] = tested on: Candida dubliniensis; experiment: Antifungal activity against Candida dubliniensis Leic875 after 24 hrs by CLSI M27-A test
Method in brief: (§4)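 Broth microdilution with echinocandins as aqueous doubling dilutions. Yeasts were grown overnight at 30°C in NGY and seeded at 10^3 yeasts/ml initial concentration in MOPS-buffered RPMI 1640, then incubated at 35°C for 24 h. The MIC was read visually as the lowest concentration giving a marked decrease in visible growth; paradoxical or trailing growth was noted.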

[28] = tested on: Candida dubliniensis; experiment: Antifungal activity against Candida dubliniensis Leic875 after 24 hrs by EUCAST test; method in brief: as §3
[29] = tested on: Candida dubliniensis; experiment: Antifungal activity against Candida dubliniensis Leic952 after 24 hrs by CLSI M27-A test; method in brief: as §4
[30] = tested on: Candida dubliniensis; experiment: Antifungal activity against Candida dubliniensis SCS17154969-2 after 24 hrs by CLSI M27-A test; method in brief: as §4
[31] = tested on: Candida dubliniensis; experiment: Antifungal activity against Candida dubliniensis SCS59662 after 24 hrs by CLSI M27-A test; method in brief: as §4
[32] = tested on: Candida dubliniensis; experiment: Antifungal activity against Candida dubliniensis SCS59662 after 24 hrs by EUCAST test; method in brief: as §3
[33] = tested on: Candida dubliniensis; experiment: Antifungal activity against Candida dubliniensis SCS65875C after 24 hrs by EUCAST test; method in brief: as §3
[34] = tested on: Candida dubliniensis; experiment: Antifungal activity against Candida dubliniensis B71507 after 24 hrs by CLSI M27-A test; method in brief: as §4
[35] = tested on: Candida dubliniensis; experiment: Antifungal activity against Candida dubliniensis B71507 after 24 hrs by EUCAST test; method in brief: as §3
[36] = tested on: Candida dubliniensis; experiment: Antifungal activity against Candida dubliniensis IK after 24 hrs by EUCAST test; method in brief: as §3
[37] = tested on: Candida dubliniensis; experiment: Antifungal activity against Candida dubliniensis J930936 after 24 hrs by CLSI M27-A test; method in brief: as §4
[38] = tested on: Candida dubliniensis; experiment: Antifungal activity against Candida dubliniensis J930936 after 24 hrs by EUCAST test; method in brief: as §3
[39] = tested on: Candida dubliniensis; experiment: Antifungal activity against Candida dubliniensis SCSBB417709 after 24 hrs by EUCAST test; method in brief: as §3
[40] = tested on: Candida dubliniensis; experiment: Antifungal activity against Candida dubliniensis ST after 24 hrs by EUCAST test; method in brief: as §3
[41] = tested on: Candida parapsilosis; experiment: Antifungal activity against Candida parapsilosis ATCC 22019 after 24 hrs by CLSI M27-A test; details: Lodderomyces parapsilosis, ATCC 22019, 24 h; method in brief: as §4
[42] = tested on: Candida parapsilosis; experiment: Antifungal activity against Candida parapsilosis ATCC 22019 after 24 hrs by EUCAST test; details: Lodderomyces parapsilosis, ATCC 22019, 24 h; method in brief: as §3
[43] = tested on: Pichia kudriavzevii; experiment: Antifungal activity against Candida krusei ATCC 6258 after 24 hrs by EUCAST test; details: ATCC 6258, 24 h; method in brief: as §3
[44] = tested on: Pichia kudriavzevii; experiment: Antifungal activity against Candida krusei ATCC 6258 after 24 hrs by CLSI M27-A test; details: ATCC 6258, 24 h
Method in brief: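 Broth microdilution per CLSI M27-A. Drugs were prepared as aqueous doubling dilutions. Inoculum was grown overnight at 30°C in neopeptone-yeast extract-glucose medium, then added to MOPS-buffered RPMI 1640 at an initial 10^3 yeasts/ml. Plates were incubated at 35°C for 24 h. MIC was read visually as the lowest concentration giving a marked decrease in visible growth.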

Measured: MIC50

CCCCCOc1ccc(-c2ccc(-c3ccc(C(=O)N[C@H]4C[C@@H](O)[C@@H](O)NC(=O)[C@@H]5[C@@H](O)[C@@H](C)CN5C(=O)[C@H]([C@@H](C)O)NC(=O)[C@H]([C@H](O)[C@@H](O)c5ccc(O)cc5)NC(=O)[C@@H]5C[C@@H](O)CN5C(=O)[C@H]([C@@H](C)O)NC4=O)cc3)cc2)cc1 [ANIDULAFUNGIN] ({pTerphenylCO(4''-OnC5H11)}-[Orn(4R-OH,5R-OH)]T[Hyp][hTyr(3S-OH,4S-OH)]T[Pro(3S-OH,4S-Me)]; lactam 1-C)
8 µg/mL: [23]
0.25 µg/mL: [1] | [20] | [35]
1 µg/mL: [17] | [18]
0.5 µg/mL: [19] | [41] | [42]
0.063 µg/mL: [43]
≤ 0.032 µg/mL: [2] | [3] | [4] | [5] | [6] | [7] | [8] | [10] | [11] | [12] | [13] | [14] | [15] | [22] | [24] | [25] | [26] | [27] | [28] | [29] | [30] | [31] | [32] | [33] | [34] | [36] | [37] | [38] | [39] | [40]
0.13 µg/mL: [9] | [16] | [21] | [44]
